For assay [1], the target named is Butyrylcholinesterase (Rattus norvegicus, UniProt Q9JKC1). Put plainly: Inhibition of BChE in rat serum after 15 mins by modified Ellman method. The format is cell-free. In general terms: In Ellman's method for cholinesterases, released thiocholine reacts with DTNB.
The target of assay [2] is T1, Acetylcholinesterase (Rattus norvegicus, UniProt P37136).
T1 sequence (P37136 whole entry): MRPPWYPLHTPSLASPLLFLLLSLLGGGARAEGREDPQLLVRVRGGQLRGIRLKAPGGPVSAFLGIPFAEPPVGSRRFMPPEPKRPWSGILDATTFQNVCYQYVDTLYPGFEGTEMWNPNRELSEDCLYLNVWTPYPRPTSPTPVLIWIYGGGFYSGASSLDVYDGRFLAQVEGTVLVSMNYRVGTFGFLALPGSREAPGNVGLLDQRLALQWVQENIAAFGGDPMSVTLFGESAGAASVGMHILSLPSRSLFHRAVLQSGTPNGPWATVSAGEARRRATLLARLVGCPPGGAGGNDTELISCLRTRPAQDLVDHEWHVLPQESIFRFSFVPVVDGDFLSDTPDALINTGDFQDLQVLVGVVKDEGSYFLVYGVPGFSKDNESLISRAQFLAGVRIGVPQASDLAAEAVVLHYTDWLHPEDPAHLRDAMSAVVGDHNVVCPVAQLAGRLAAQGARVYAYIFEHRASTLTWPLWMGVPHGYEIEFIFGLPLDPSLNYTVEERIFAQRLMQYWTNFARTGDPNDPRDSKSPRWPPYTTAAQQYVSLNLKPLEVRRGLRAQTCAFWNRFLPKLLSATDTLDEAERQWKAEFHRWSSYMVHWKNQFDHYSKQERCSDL
Nature of the assay: Inhibition of AChE in rat cortex after 15 mins by modified Ellman method.

Assay [3] has as its system Mus musculus. Nature of the assay: Cognitive enhancing effect against scopolamine-induced acquisition memory deficit in mouse assessed as escape latency at 10 mg/kg, intragastric gavage after 24 hrs by step-down passive avoidance test. The format is functional. The method in brief: (§1)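 Step-down passive avoidance in mice, 10 per group. In training, each mouse was placed on the platform and its latency to step down onto the grid with all four paws was recorded. It was shocked immediately on stepping down, and the session lasted 3 min. Memory was scored as step-down errors (times) and escape latency (s), each given as mean ± deviation.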

Assay [4] deals with Mus musculus. Put plainly: Cognitive enhancing effect against scopolamine-induced acquisition memory deficit in mouse assessed as times of step-down at 10 mg/kg, intragastric gavage after 24 hrs by step-down passive avoidance test. The format is functional. In a few lines: as §1
Assay [5] has as its system Mus musculus. Nature of the assay: Cognitive enhancing effect against scopolamine-induced acquisition memory deficit in mouse assessed as times of step-down at 2 mg/kg, intragastric gavage after 24 hrs by step-down passive avoidance test. The format is functional. The method in brief:
as §1

In assay [6] the test system is Mus musculus. Nature of the assay: Cognitive enhancing effect against scopolamine-induced acquisition memory deficit in mouse assessed as escape latency at 5 mg/kg, intragastric gavage after 24 hrs by step-down passive avoidance test. The format is functional. The method in brief: as §1
Assay [7] relates to Mus musculus. Put plainly: Cognitive enhancing effect against scopolamine-induced acquisition memory deficit in mouse assessed as times of step-down at 5 mg/kg, intragastric gavage after 24 hrs by step-down passive avoidance test. The format is functional. In a few lines:
as §1

The subject of assay [8] is Mus musculus. Put plainly: Cognitive enhancing effect against scopolamine-induced acquisition memory deficit in mouse assessed as escape latency at 2 mg/kg, intragastric gavage after 24 hrs by step-down passive avoidance test. In kind it is functional. The method in brief: as §1

Sequence of Butyrylcholinesterase (Q9JKC1 whole entry): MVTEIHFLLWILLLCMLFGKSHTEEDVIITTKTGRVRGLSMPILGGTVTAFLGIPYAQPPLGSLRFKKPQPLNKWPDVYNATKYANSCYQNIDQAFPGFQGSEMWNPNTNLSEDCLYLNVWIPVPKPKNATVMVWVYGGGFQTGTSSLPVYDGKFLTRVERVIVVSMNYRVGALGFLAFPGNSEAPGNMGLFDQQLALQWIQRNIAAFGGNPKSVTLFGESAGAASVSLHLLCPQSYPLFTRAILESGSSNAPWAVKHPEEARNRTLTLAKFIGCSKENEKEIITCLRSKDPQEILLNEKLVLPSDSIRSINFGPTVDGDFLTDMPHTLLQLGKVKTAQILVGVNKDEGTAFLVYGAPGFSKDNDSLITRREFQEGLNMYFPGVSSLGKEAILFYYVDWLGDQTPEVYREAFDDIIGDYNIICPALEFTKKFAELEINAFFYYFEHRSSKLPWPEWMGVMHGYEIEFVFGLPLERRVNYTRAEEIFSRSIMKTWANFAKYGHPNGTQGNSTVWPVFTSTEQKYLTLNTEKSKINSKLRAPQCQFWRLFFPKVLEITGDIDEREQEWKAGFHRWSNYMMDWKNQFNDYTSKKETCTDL

One may read the IC50 as the midpoint of a concentration-inhibition curve. With `COc1cc2c(cc1OC)C(=O)/C(=C/c1ccc(CN3CCCC3)cc1)O2`, the half-maximal inhibitory concentration (IC50) in assay [1] came to 36.4 µM; in assay [2], 0.16 µM.

As for `COc1cc2c(cc1OC)C(=O)/C(=C/c1cccc(CN(C)C)c1)C2`, the results for the IC50 in assay [1] and in assay [2] were 89.3 µM and 2.14 µM, respectively.

Consider `COc1cc2c(cc1OC)C(=O)/C(=C/c1ccc(CN(C)C)cc1)C2`, for which the IC50 in assay [1] was 315 µM; in assay [2] it was 0.42 µM.

In the case of `CCN(C)Cc1cccc(/C=C2\Cc3cc(OC)c(OC)cc3C2=O)c1`, the IC50 in assay [1] came to 36.8 µM; in assay [2], 0.49 µM.

In the case of `CCN(C)Cc1ccc(/C=C2\Cc3cc(OC)c(OC)cc3C2=O)cc1`, the IC50 in assay [1] came out at 20.1 µM; in assay [2] it was 0.27 µM.

For `CCN(C)Cc1cccc(/C=C2\Oc3cc(OC)c(OC)cc3C2=O)c1`, the IC50 turned out to be 23.6 µM in assay [1] and 0.7 µM in assay [2].

In the case of `CCN(CC)Cc1ccc(/C=C2\Oc3cc(OC)c(OC)cc3C2=O)cc1`, the 50% inhibitory concentration (IC50) amounted to 47.9 µM in assay [1] and 0.14 µM in assay [2].

Regarding `CCN(CC)Cc1ccc(/C=C2\Cc3cc(OC)c(OC)cc3C2=O)cc1`, the Activity is reported as 60 s in assay [3]; 1.6 in assay [4]; 2.67 in assay [5]; 55 s in assay [6]; 2 in assay [7]; 47 s in assay [8]. In addition, the IC50 turned out to be 82 µM in assay [1] and 0.035 µM in assay [2].

`COc1cc2c(cc1OC)C(=O)/C(=C/c1cccc(CN3CCCC3)c1)C2`: the IC50 was 41.6 µM in assay [1] and 0.24 µM in assay [2].

Take `COc1cc2c(cc1OC)C(=O)/C(=C/c1ccc(CN3CCCC3)cc1)C2`: the 50% inhibitory concentration (IC50) stood at 26.6 µM in assay [1] and 0.045 µM in assay [2].

In the case of `COc1cc2c(cc1OC)C(=O)C(Cc1cccc(CN3CCCCC3)c1)C2` (stereo not drawn), the IC50 was found to be 70.4 µM in assay [1] and 0.66 µM in assay [2].

Turning to `CCN(C)Cc1cccc(CC2Oc3cc(OC)c(OC)cc3C2=O)c1` (stereo not drawn), the results for the IC50 in assay [1] and in assay [2] were 25.9 µM and 1.54 µM, respectively.

With `CCN(CC)Cc1cccc(CC2Cc3cc(OC)c(OC)cc3C2=O)c1` (stereo not drawn), the results for the IC50 in assay [1] and in assay [2] were 32 µM and 1.48 µM, respectively.

Take `CCN(CC)Cc1ccc(CC2Cc3cc(OC)c(OC)cc3C2=O)cc1` (stereo not drawn): the 50% inhibitory concentration (IC50) was 11.7 µM in assay [1] and 0.29 µM in assay [2].

For the compound `COc1cc2c(cc1OC)C(=O)C(Cc1cccc(CN3CCCCC3)c1)O2` (stereo not drawn), the IC50 in assay [1] came to 98.1 µM; in assay [2] it was 0.24 µM.

Consider `CCN(CC)Cc1cccc(CC2Oc3cc(OC)c(OC)cc3C2=O)c1` (stereo not drawn), for which the values for the IC50 in assay [1] and in assay [2] were 38.2 µM and 1.07 µM, respectively.

With `CCN(CC)Cc1ccc(CC2Oc3cc(OC)c(OC)cc3C2=O)cc1` (stereo not drawn), the 50% inhibitory concentration (IC50) in assay [1] is 16.4 µM; in assay [2], 0.44 µM.

Regarding `COc1cc2c(cc1OC)C(=O)C(Cc1cccc(CN3CCCC3)c1)C2` (stereo not drawn), the results for the half-inhibitory concentration (IC50) in assay [1] and in assay [2] were 42.2 µM and 2.58 µM, respectively.

As to `COc1cc2c(cc1OC)C(=O)C(Cc1ccc(CN3CCCC3)cc1)C2` (stereo not drawn), the results for the IC50 in assay [1] and in assay [2] were 33.2 µM and 0.15 µM, respectively.

For the compound `CCN(C)Cc1ccc(CC2Cc3cc(OC)c(OC)cc3C2=O)cc1` (stereo not drawn), the concentration for half-maximal inhibition (IC50) in assay [1] stood at 34.5 µM; in assay [2], 0.38 µM.

As to `COc1cc2c(cc1OC)C(=O)C(Cc1cccc(CN(C)C)c1)C2` (stereo not drawn), the results for the 50% inhibitory concentration (IC50) in assay [1] and in assay [2] were 25.2 µM and 3.74 µM, respectively.

In assay [1], `COc1cc2c(cc1OC)C(=O)C(Cc1ccc(CN(C)C)cc1)C2` (stereo not drawn) came in with a half-inhibitory concentration (IC50) of 40.7 µM.

`COc1cc2c(cc1OC)C(=O)/C(=C/c1cccc(CN3CCCCC3)c1)C2`: the 50% inhibitory concentration (IC50) in assay [1] turned out to be 55.2 µM; in assay [2], 0.16 µM.

As for `COc1cc2c(cc1OC)C(=O)/C(=C/c1cccc(CN3CCCCC3)c1)O2`, the IC50 in assay [1] came to 45 µM; in assay [2] it was 0.082 µM.

With `CCN(CC)Cc1cccc(/C=C2\Oc3cc(OC)c(OC)cc3C2=O)c1`, the IC50 worked out at 65.1 µM in assay [1] and 1.18 µM in assay [2].

Regarding `COc1cc2c(cc1OC)C(=O)/C(=C/c1ccc(CN3CCCCC3)cc1)C2`, the IC50 in assay [1] was 84.6 µM; in assay [2], 0.1 µM.

As to `COc1cc2c(cc1OC)C(=O)C(Cc1ccc(CN3CCCC3)cc1)O2` (stereo not drawn), the figures for the half-maximal inhibitory concentration (IC50) in assay [1] and in assay [2] were 49.8 µM and 0.62 µM, respectively.

With `COc1cc2c(cc1OC)C(=O)C(Cc1cccc(CN3CCCC3)c1)O2` (stereo not drawn), the values for the IC50 in assay [1] and in assay [2] were 57.6 µM and 7.02 µM, respectively.

As to `COc1cc2c(cc1OC)C(=O)C(Cc1ccc(CN3CCCCC3)cc1)C2` (stereo not drawn), the results for the IC50 in assay [1] and in assay [2] were 48.3 µM and 0.12 µM, respectively.

Turning to `CCN(C)Cc1cccc(CC2Cc3cc(OC)c(OC)cc3C2=O)c1` (stereo not drawn), the values for the half-maximal inhibitory concentration (IC50) in assay [1] and in assay [2] were 18.5 µM and 0.69 µM, respectively.

For `CCN(CC)Cc1cccc(/C=C2\Cc3cc(OC)c(OC)cc3C2=O)c1`, the IC50 turned out to be 71 µM in assay [1] and 0.44 µM in assay [2].

Consider `COc1cc2c(cc1OC)C(=O)/C(=C/c1cccc(CN3CCCC3)c1)O2`, for which the IC50 in assay [1] is 72 µM; in assay [2] it was 0.29 µM.

For `COc1cc2c(cc1OC)C(=O)C(CC1CCN(Cc3ccccc3)CC1)C2` (stereo not drawn) [DONEPEZIL], the Activity in assay [5] turned out to be 1.9; in assay [8], 75 s.

Turning to `CCN(C)C(=O)Oc1cccc([C@H](C)N(C)C)c1` [RIVASTIGMINE], the values for the Activity in assay [5] and in assay [8] were 2 and 73 s, respectively.

Values taken from ChEMBL document CHEMBL1152849, “Design, synthesis and AChE inhibitory activity of indanone and aurone derivatives” (Eur J Med Chem, 2009).
